# Tests used:
# [1] = Partition coefficient (logP); assay type: physicochemical; conditions: octanol/water
# Method in brief: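 Crude octanol/water log P calculated from tabulated fragmentation constants; for one hydroxy analogue also determined experimentally.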
# [2] = molecular target: GABA-A receptor; anion channel; test: In vitro inhibition of [3H]flunitrazepam binding to rat GABA-A Benzodiazepine receptor; assay type: protein-complex assay
# Mus musculus [3] = test: Convulsant effects in mice treated with PTZ (40 mg/kg) dose; assay type: functional
# [4] = molecular target: GABA-A receptor; anion channel; test: In vitro potency measured against [3H]diazepam at the benzodiazepine receptor in rat
# Method in brief: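 Male Sprague-Dawley rats (175-250 g); cerebral cortex homogenized in 50 mM Tris-HCl pH 7.4 and washed by repeated centrifugation at 2000g. Membranes incubated with 2 nM [3H]diazepam for 60-90 min at 0-4 °C, then filtered. Nonspecific binding defined with 10 µM flunitrazepam. Six or more concentrations; IC50 from Hill plots; mean of at least three determinations.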
# Mus musculus [5] = test: Antagonism of Diazepam (2.5 mg/kg) anticonvulsant effects in mice treated with PTZ (80 mg/kg); assay type: functional
# Method in brief: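 Male NIH mice in groups of 10 received graded ip doses in Emulphor/saline 1:9, or vehicle. Diazepam 2.5 mg/kg ip followed 15 min later, then PTZ 80 mg/kg 15 min after that. ED50 is the dose antagonizing diazepam's protection against tonic/clonic convulsions in 50% of mice. Highest dose tested was 30 or 40 mg/kg.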
SMILES,IC50 [4],also measured
c1ccc2c(c1)[nH]c1c2ncc2[nH]c3ccccc3c21,–,logP [1]: 3.87
CC(C)(C)C(=O)Oc1ccc2c(c1)[nH]c1c3c4ccccc4nc-3c[nH]c12,–,IC50 [2]: 200 nM; ED50 (Mus musculus [3]): 17.5 mg/kg
Fc1ccc2[nH]c3c4c5ccccc5nc-4c[nH]c3c2c1,6 nM,logP [1]: 4.01; ED50 (Mus musculus [3]): > 30 mg/kg
O=S(=O)(O)c1ccc2[nH]c3c(ncc4[nH]c5ccc(S(=O)(=O)O)cc5c43)c2c1,5000 nM,–
Brc1ccc2[nH]c3c(ncc4[nH]c5ccc(Br)cc5c43)c2c1,> 320 nM,–
Nc1ccc2[nH]c3c[nH]c4c5cc(Cl)ccc5nc-4c3c2c1,> 350 nM,–
Brc1ccc2c(c1)[nH]c1c3c4ccccc4nc-3c[nH]c12,19 nM,ED50 (Mus musculus [5]): > 40 mg/kg; logP [1]: 4.73; ED50 (Mus musculus [3]): > 40 mg/kg
Clc1ccc2c(c1)[nH]c1c2ncc2[nH]c3ccccc3c21,–,logP [1]: 4.58; ED50 (Mus musculus [3]): > 30 mg/kg
c1ccc(COc2ccc3c(c2)[nH]c2c3ncc3[nH]c4ccccc4c32)cc1,> 4000 nM,–
COc1ccc2c(c1)[nH]c1c3c4ccccc4nc-3c[nH]c12.Cl,8 nM,ED50 (Mus musculus [5]): 3.9 mg/kg; logP [1]: 4.04; ED50 (Mus musculus [3]): 7 mg/kg
Cc1cccc2c1[nH]c1c3c4ccccc4nc-3c[nH]c12,83 nM,–
Cc1ccc2[nH]c3c4c5ccccc5nc-4c[nH]c3c2c1,224 nM,–
Cc1cccc2[nH]c3c4c5ccccc5nc-4c[nH]c3c12,> 5000 nM,–
Brc1ccc2[nH]c3c4c5ccccc5nc-4c[nH]c3c2c1,750 nM,–
Cn1c2ccccc2c2[nH]cc3nc4ccccc4c-3c21,157 nM,–
Cc1ccc2c(c1)[nH]c1c3c4ccccc4nc-3c[nH]c12,8 nM,ED50 (Mus musculus [5]): > 40 mg/kg; logP [1]: 4.53; ED50 (Mus musculus [3]): > 40 mg/kg
Oc1ccc2c(c1)[nH]c1c3c4ccccc4nc-3c[nH]c12,6 nM,ED50 (Mus musculus [5]): > 40 mg/kg; logP [1]: 0.95; ED50 (Mus musculus [3]): > 40 mg/kg
Nc1ccc2[nH]c3c[nH]c4c5ccccc5nc-4c3c2c1,44 nM,–
O=[N+]([O-])c1ccc2[nH]c3c[nH]c4c5cc(Cl)ccc5nc-4c3c2c1,1190 nM,–
O=[N+]([O-])c1ccc2[nH]c3c[nH]c4c5ccccc5nc-4c3c2c1,4 nM,–
O=[N+]([O-])c1ccc2[nH]c3c[nH]c4c5ccc(Cl)cc5nc-4c3c2c1,126 nM,–
Fc1ccc2c(c1)[nH]c1c3c4ccccc4nc-3c[nH]c12,–,ED50 (Mus musculus [5]): > 30 mg/kg; logP [1]: 4.01; ED50 (Mus musculus [3]): > 30 mg/kg
Oc1ccc2[nH]c3c4c5ccccc5nc-4c[nH]c3c2c1,114 nM,ED50 (Mus musculus [5]): > 40 mg/kg; ED50 (Mus musculus [3]): > 40 mg/kg
Nc1ccc2[nH]c3c[nH]c4c5ccc(Cl)cc5nc-4c3c2c1,98 nM,–

# The next lines start with results.
IC50 [4],SMILES,also measured
> 4000 nM,c1ccc(COc2cccc3[nH]c4c5c6ccccc6nc-5c[nH]c4c23)cc1,–
578 nM,Oc1cccc2[nH]c3c4c5ccccc5nc-4c[nH]c3c12,–
6 nM,Brc1ccc2[nH]c3cnc4c5ccccc5[nH]c4c3c2c1,–
1140 nM,Cn1c2ccccc2c2c3nc4ccccc4c-3[nH]cc21,–
28 nM,Brc1cccc2c1[nH]c1c3c4ccccc4nc-3c[nH]c12,–
250 nM,CCc1nc2c3ccccc3[nH]c2c2c1[nH]c1ccccc12,–
250 nM,COc1cccc2[nH]c3c4c5ccccc5nc-4c[nH]c3c12,–
310 nM,Clc1ccc2[nH]c3c[nH]c4c5cccc(Cl)c5nc-4c3c2c1,–
1600 nM,c1ccc(COc2ccc3[nH]c4c5c6ccccc6nc-5c[nH]c4c3c2)cc1,–

# Source: ChEMBL document CHEMBL1124900, “Synthesis of substituted 7,12-dihydropyrido[3,2-b:5,4-b']diindoles: rigid planar benzodiazepine receptor ligands with inverse agonist/antagonist properties” (J Med Chem, 1990)
